Reference: ChEMBL document CHEMBL3745665, “Discovery of benzamides as potent human β3 adrenergic receptor agonists” (Bioorg Med Chem Lett, 2016)

Columns and labels:
[1] = molecular target: Beta-1 adrenergic receptor (Homo sapiens, UniProt P08588); experiment: Displacement of [125I]CYP from human beta-1 adrenergic receptor expressed in CHO cell membrane after 1 hr by scintillation counting method; assay type: cell membranes
[2] = molecular target: T1, Beta-3 adrenergic receptor (Homo sapiens, UniProt P13945); experiment: Agonist activity at human beta-3 adrenergic receptor expressed in CHO cells assessed as increase in cAMP level after 30 mins by LANCE TR-FRET assay; assay type: functional, cell-based
Target sequence in this assay (P13945 whole entry): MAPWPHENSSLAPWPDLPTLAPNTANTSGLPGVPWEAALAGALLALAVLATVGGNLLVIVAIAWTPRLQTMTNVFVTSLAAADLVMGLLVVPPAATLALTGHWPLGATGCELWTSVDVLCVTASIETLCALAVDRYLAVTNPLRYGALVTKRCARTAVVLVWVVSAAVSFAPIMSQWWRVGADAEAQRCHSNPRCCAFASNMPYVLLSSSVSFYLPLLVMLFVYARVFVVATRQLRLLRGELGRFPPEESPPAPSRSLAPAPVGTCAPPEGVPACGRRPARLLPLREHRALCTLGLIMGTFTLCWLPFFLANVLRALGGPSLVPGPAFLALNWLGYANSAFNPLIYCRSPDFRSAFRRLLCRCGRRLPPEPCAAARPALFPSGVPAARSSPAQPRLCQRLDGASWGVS

[3] = Oral bioavailability in dog at 2 mg/kg; assay type: ADME, organism-based, Canis lupus familiaris; conditions: in vivo
[4] = molecular target: T1, Beta-3 adrenergic receptor; experiment: Agonist activity at human beta-3 adrenergic receptor expressed in CHO cells assessed as increase in cAMP level after 30 mins by LANCE TR-FRET assay relative to R-(-)-isoproterenol; assay type: functional, cell-based
Procedure, shortened: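 Efficacy: the fitted maximal value of each test compound's concentration–response curve, expressed as a percent of the maximal response to R-(−)-isoproterenol.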
Target sequence in this assay (P13945 whole entry, looked up): as the sequence (P13945 whole entry) above

[5] = Oral bioavailability in rat at 2 mg/kg; assay type: ADME, organism-based; conditions: in vivo
Canis familiaris = experiment: Dose normalized AUC in dog at 2 mg/kg, po; assay type: ADME, organism-based, Canis lupus familiaris; conditions: in vivo
[6] = Half life in dog at 0.5 mg/kg, iv or 2 mg/kg, po; assay type: ADME, organism-based, Canis lupus familiaris; conditions: in vivo
Rattus norvegicus = experiment: Dose normalized AUC in rat at 2 mg/kg, po; assay type: ADME, organism-based; conditions: in vivo
[7] = Plasma clearance in rat at 1 mg/kg, iv or 2 mg/kg, po; assay type: ADME, organism-based
[8] = Volume of distribution in dog at 0.5 mg/kg, iv or 2 mg/kg, po; assay type: ADME, organism-based, Canis lupus familiaris; conditions: in vivo
[9] = molecular target: Voltage-gated inwardly rectifying potassium channel KCNH2 (Homo sapiens, UniProt Q12809); experiment: Inhibition of human ERG by IKr binding assay
[10] = molecular target: Beta-2 adrenergic receptor (Homo sapiens, UniProt P07550); experiment: Displacement of [125I]CYP from human beta-2 adrenergic receptor expressed in CHO cell membrane after 1 hr by scintillation counting method; assay type: cell membranes
[11] = Volume of distribution in rat at 1 mg/kg, iv or 2 mg/kg, po; assay type: ADME, organism-based; conditions: in vivo
[12] = Plasma clearance in dog at 0.5 mg/kg, iv or 2 mg/kg, po; assay type: ADME, organism-based, Canis lupus familiaris
[13] = Half life in rat at 1 mg/kg, iv or 2 mg/kg, po; assay type: ADME, organism-based; conditions: in vivo
[14] = Half life in rhesus monkey; assay type: ADME, organism-based, Macaca mulatta; conditions: in vivo
[15] = Volume of distribution in rhesus monkey; assay type: ADME, organism-based, Macaca mulatta; conditions: in vivo
[16] = Oral bioavailability rhesus monkey; assay type: ADME, organism-based, Macaca mulatta; conditions: in vivo
[17] = Plasma clearance in rhesus monkey; assay type: ADME, organism-based, Macaca mulatta
Rhesus monkey = experiment: Dose normalized AUC in po dosed rhesus monkey; assay type: ADME, organism-based, Macaca mulatta; conditions: in vivo
[18] = Stability in rhesus monkey liver microsomes assessed as residual compound after 45 mins; assay type: ADME, Macaca mulatta; conditions: read-out: Stability
[19] = Stability in rat hepatocytes assessed as residual compound after 60 mins; assay type: ADME, cell-based, Hepatocyte; conditions: read-out: Stability
[20] = Stability in rat liver microsomes assessed as residual compound after 45 mins; assay type: ADME; conditions: read-out: Stability
[21] = Stability in dog hepatocytes assessed as residual compound after 60 mins; assay type: ADME, cell-based, Canis lupus familiaris, Hepatocyte; conditions: read-out: Stability
[22] = Stability in human hepatocytes assessed as residual compound after 60 mins; assay type: ADME, cell-based, Hepatocyte; conditions: read-out: Stability
[23] = Stability in human liver microsomes assessed as residual compound after 45 mins; assay type: ADME; conditions: read-out: Stability
[24] = Stability in dog liver microsomes assessed as residual compound after 45 mins; assay type: ADME, Canis lupus familiaris; conditions: read-out: Stability

Sequence of Voltage-gated inwardly rectifying potassium channel KCNH2 (Q12809 whole entry): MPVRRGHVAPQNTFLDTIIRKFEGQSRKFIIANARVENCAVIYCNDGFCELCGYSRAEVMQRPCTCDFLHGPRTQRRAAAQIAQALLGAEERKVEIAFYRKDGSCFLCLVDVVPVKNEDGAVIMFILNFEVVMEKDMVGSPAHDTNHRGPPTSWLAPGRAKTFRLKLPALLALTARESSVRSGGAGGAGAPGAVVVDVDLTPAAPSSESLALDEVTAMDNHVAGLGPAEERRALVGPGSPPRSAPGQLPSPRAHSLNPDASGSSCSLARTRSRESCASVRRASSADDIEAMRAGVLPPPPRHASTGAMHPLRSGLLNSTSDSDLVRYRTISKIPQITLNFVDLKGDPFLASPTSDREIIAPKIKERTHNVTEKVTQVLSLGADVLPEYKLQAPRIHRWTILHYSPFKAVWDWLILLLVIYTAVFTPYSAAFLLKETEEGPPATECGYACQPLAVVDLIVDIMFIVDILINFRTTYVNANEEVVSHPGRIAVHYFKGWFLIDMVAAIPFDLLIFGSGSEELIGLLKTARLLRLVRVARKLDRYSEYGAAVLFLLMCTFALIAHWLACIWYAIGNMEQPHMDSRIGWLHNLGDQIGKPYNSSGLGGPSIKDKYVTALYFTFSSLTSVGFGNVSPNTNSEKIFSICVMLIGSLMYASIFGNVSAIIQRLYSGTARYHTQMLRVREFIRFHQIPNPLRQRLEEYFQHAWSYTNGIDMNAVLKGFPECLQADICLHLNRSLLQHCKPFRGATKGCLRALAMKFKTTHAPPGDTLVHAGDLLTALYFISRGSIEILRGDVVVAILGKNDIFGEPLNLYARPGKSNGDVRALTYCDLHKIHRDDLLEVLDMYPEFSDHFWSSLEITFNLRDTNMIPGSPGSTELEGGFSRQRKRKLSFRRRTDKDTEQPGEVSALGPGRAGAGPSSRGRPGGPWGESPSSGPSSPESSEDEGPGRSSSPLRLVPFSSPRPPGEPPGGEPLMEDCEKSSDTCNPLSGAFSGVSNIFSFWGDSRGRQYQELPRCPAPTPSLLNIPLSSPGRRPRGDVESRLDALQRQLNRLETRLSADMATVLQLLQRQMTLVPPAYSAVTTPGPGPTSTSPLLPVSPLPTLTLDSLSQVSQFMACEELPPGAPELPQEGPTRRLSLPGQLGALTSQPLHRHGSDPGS
Sequence of Beta-1 adrenergic receptor (P08588 whole entry): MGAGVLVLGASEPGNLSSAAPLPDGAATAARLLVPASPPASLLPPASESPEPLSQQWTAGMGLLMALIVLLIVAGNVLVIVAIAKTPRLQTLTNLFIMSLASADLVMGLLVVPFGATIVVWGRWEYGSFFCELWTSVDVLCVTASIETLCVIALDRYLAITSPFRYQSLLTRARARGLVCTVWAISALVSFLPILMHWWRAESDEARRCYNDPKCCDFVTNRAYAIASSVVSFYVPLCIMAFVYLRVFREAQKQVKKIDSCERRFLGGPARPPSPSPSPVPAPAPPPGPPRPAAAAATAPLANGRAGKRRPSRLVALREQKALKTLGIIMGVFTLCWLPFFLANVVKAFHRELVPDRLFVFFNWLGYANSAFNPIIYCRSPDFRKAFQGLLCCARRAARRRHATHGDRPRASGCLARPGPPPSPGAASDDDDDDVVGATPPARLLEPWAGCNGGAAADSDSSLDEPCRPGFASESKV
Sequence of Beta-2 adrenergic receptor (P07550 whole entry): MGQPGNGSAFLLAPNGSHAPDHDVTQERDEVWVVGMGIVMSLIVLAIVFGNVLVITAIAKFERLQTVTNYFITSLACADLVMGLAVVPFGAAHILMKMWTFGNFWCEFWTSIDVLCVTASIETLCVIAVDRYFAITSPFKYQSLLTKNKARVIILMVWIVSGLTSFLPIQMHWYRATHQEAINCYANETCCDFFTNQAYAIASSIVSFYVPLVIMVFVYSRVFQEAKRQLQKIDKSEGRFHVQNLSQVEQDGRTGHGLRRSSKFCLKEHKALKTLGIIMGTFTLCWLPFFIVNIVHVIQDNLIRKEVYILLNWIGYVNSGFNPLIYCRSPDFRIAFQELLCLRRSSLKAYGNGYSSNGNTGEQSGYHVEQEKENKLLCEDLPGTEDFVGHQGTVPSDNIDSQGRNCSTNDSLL

## Cn1nnc([C@H]2[C@@H]3CN(C(=O)c4ccc(C[C@@H]5CC[C@H]([C@H](O)c6ccccc6)N5)cc4)C[C@@H]32)n1
[1]
  IC50: > 20 µM
[2]
  EC50: 0.0054 µM
[3]
  bioavailability: 51%
[4]
  %max: 97%
[5]
  bioavailability: 56%
Canis familiaris
  AUC/dose: 0.99 µM·h
[6]
  half-life: 3.7 h
Rattus norvegicus
  AUC/dose: 0.73 µM·h/mg/kg
[7]
  clearance: 29 mL/min/kg
[8]
  Vd: 5.5 L/kg
[9]
  IC50: 17 µM
[10]
  IC50: > 20 µM
[11]
  Vd: 6.5 L/kg
[12]
  clearance: 19 mL/min/kg
[13]
  half-life: 3.2 h

## CCc1nnc([C@H]2[C@@H]3CN(C(=O)c4ccc(C[C@@H]5CC[C@H]([C@H](O)c6ccccc6)N5)cc4)C[C@@H]32)o1
[14]
  half-life: 2.4 h
[1]
  IC50: > 20 µM
[2]
  EC50: 0.0031 µM
[15]
  Vd: 5.2 L/kg
[3]
  bioavailability: 44%
[16]
  bioavailability: 5%
[17]
  clearance: 30 mL/min/kg
[4]
  %max: 97%
[5]
  bioavailability: 33%
Canis familiaris
  AUC/dose: 0.46 µM·h
[6]
  half-life: 3.7 h
Rattus norvegicus
  AUC/dose: 0.21 µM·h/mg/kg
[7]
  clearance: 56 mL/min/kg
Rhesus monkey
  AUC/dose: 0.06 µM·h
[8]
  Vd: 9.2 L/kg
[10]
  IC50: > 20 µM
[11]
  Vd: 9.3 L/kg
[12]
  clearance: 36 mL/min/kg
[13]
  half-life: 3 h

## CCOC(=O)C1CCN(C(=O)c2ccc(C[C@@H]3CC[C@H]([C@H](O)c4ccccc4)N3)cc2)CC1
[1]
  IC50: > 20 µM
[2]
  EC50: 0.063 µM
[4]
  %max: 95%
[10]
  IC50: 10.9 µM

## O=C(c1ccc(C[C@@H]2CC[C@H]([C@H](O)c3ccccc3)N2)cc1)N1C[C@@H]2[C@H](C1)[C@H]2c1nnco1
[1]
  IC50: > 20 µM
[2]
  EC50: 0.0017 µM
[18]
  remaining at 0.75 h: 80%
[19]
  remaining at 1 h: ≥ 85%
[20]
  remaining at 0.75 h: 98%
[4]
  %max: 101%
[21]
  remaining at 1 h: ≥ 85%
[5]
  bioavailability: 43%
[22]
  remaining at 1 h: ≥ 85%
Rattus norvegicus
  AUC/dose: 0.26 µM·h/mg/kg
[7]
  clearance: 62 mL/min/kg
[23]
  remaining at 0.75 h: 84%
[24]
  remaining at 0.75 h: 73%
[9]
  IC50: 55 µM
[10]
  IC50: > 20 µM
[11]
  Vd: 9 L/kg
[13]
  half-life: 1.4 h

## CCOC(=O)[C@@H]1[C@@H]2CN(C(=O)c3ccc(C[C@@H]4CC[C@H]([C@H](O)c5ccccc5)N4)cc3)C[C@@H]21
[1]
  IC50: > 20 µM
[2]
  EC50: 0.075 µM
[4]
  %max: 97%
[10]
  IC50: > 20 µM

## CCS(=O)(=O)C1CCN(C(=O)c2ccc(C[C@@H]3CC[C@H]([C@H](O)c4ccccc4)N3)cc2)CC1
[1]
  IC50: > 20 µM
[2]
  EC50: 0.0097 µM
[4]
  %max: 100%
[9]
  IC50: > 60 µM
[10]
  IC50: > 20 µM

## O=C(c1ccc(C[C@@H]2CC[C@H]([C@H](O)c3ccccc3)N2)cc1)N1CCC2(CCOC2=O)CC1
[1]
  IC50: > 20 µM
[2]
  EC50: 0.0033 µM
[3]
  bioavailability: 17%
[20]
  remaining at 0.75 h: 56%
[4]
  %max: 89%
[5]
  bioavailability: 31%
Canis familiaris
  AUC/dose: 0.23 µM·h
[6]
  half-life: 3.2 h
Rattus norvegicus
  AUC/dose: 0.21 µM·h/mg/kg
[7]
  clearance: 56 mL/min/kg
[8]
  Vd: 7.4 L/kg
[23]
  remaining at 0.75 h: 53%
[24]
  remaining at 0.75 h: 78%
[9]
  IC50: 46 µM
[10]
  IC50: 5.6 µM
[11]
  Vd: 7.2 L/kg
[12]
  clearance: 31 mL/min/kg
[13]
  half-life: 2.5 h

## Nc1nc(CC(=O)Nc2ccc(C[C@@H]3CC[C@H]([C@H](O)c4ccccc4)N3)cc2)cs1
[4]
  %max: 99%

## O=C(Nc1ccc(C[C@@H]2CC[C@H]([C@H](O)c3cccnc3)N2)cc1)C1CCc2ccnn21 (some centres undefined)
[2]
  EC50: 0.0037 µM
[4]
  %max: 84%

## Nc1nc(CNC(=O)c2ccc(C[C@@H]3CC[C@H]([C@H](O)c4ccccc4)N3)cc2)cs1
[1]
  IC50: > 20 µM
[2]
  EC50: 0.024 µM
[4]
  %max: 84%
[9]
  IC50: > 30 µM
[10]
  IC50: 5.2 µM

## CCOC(=O)[C@H]1[C@@H]2CN(C(=O)c3ccc(C[C@@H]4CC[C@H]([C@H](O)c5ccccc5)N4)cc3)C[C@@H]21
[1]
  IC50: > 20 µM
[2]
  EC50: 0.00049 µM
[4]
  %max: 90%
[10]
  IC50: 13.4 µM

## CC1(C)CC2(CCN(C(=O)c3ccc(C[C@@H]4CC[C@H]([C@H](O)c5ccccc5)N4)cc3)CC2)C(=O)O1
[1]
  IC50: > 20 µM
[2]
  EC50: 0.0019 µM
[4]
  %max: 85%
[5]
  bioavailability: 38%
Rattus norvegicus
  AUC/dose: 0.16 µM·h/mg/kg
[7]
  clearance: 86 mL/min/kg
[9]
  IC50: 31 µM
[10]
  IC50: 11 µM
[11]
  Vd: 9.5 L/kg
[13]
  half-life: 2 h
